In ChEMBL document CHEMBL2046290, “Ureido-substituted sulfamates show potent carbonic anhydrase IX inhibitory and antiproliferative activities against breast cancer cell lines” (Bioorg Med Chem Lett, 2012):
The source made the active and inactive calls. The calls are words filed in the database; no cut-off is given here.

Assays:
SK-BR-3 = assay: Antiproliferative activity against human SKBR3 cells at 100 uM after 5 days by SRB assay under normoxic condition; type: functional, cell-based
Method in brief: (§1)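 Cells seeded at 1 × 10^3 per well, adhered 48 h, medium removed, then exposed to compound at 100 μM. After 5 days, growth measured by SRB: fixed with cold 25% TCA 1 h at 4 °C, stained with SRB in 1% acetic acid 30 min at room temperature, dye solubilised in 10 mM Tris pH 10.5, read at 540. Values expressed relative to untreated control (1.0).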

MCF-10A = assay: Antiproliferative activity against human MCF10A cells at 100 uM after 5 days by SRB assay under normoxic condition; type: functional, cell-based; method in brief: as §1
ZR-75-1 = assay: Antiproliferative activity against human ZR-75-1 cells at 100 uM after 5 days by SRB assay under normoxic condition; type: functional, cell-based; method in brief: as §1
MDA-MB-361 = assay: Antiproliferative activity against human MDA-MB-361 cells at 100 uM after 5 days by SRB assay under normoxic condition; type: functional, cell-based; method in brief: as §1
MCF7 [1] = assay: Antiproliferative activity against human MCF7 cells at 10 uM after 5 days by SRB assay under hypoxic condition; type: functional, cell-based
Method in brief: (§2)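 MCF7 seeded at 3 × 10^3 per well, adhered 48 h, then equilibrated 6 h at 0.5% O2 in a hypoxia station. Compounds added in hypoxic medium across 0.1–100 μM. After 5 days, proliferation measured by SRB: cold 25% TCA fixation 1 h at 4 °C, SRB in 1% acetic acid 30 min, solubilised in 10 mM Tris pH 10.5, read at 540.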

MCF7 [2] = assay: Antiproliferative activity against human MCF7 cells at 30 uM after 5 days by SRB assay under hypoxic condition; type: functional, cell-based; method in brief: as §2
MCF7 [3] = assay: Antiproliferative activity against human MCF7 cells after 5 days by SRB assay under hypoxic condition; type: functional, cell-based; method in brief: as §2
Carbonic anhydrase 9 = Carbonic anhydrase 9 (Homo sapiens, UniProt Q16790); assay: Inhibition of human carbonic anhydrase 9 preincubated for 15 mins measured for 10 to 100 sec using phenol red indicator-based stopped flow assay
Method in brief: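 In-house recombinant human enzyme; stopped-flow CO2 hydration at 1.7–17 mM CO2, with 0.2 mM phenol red read at 557 nm in 20 mM Hepes pH 7.5 and 20 mM Na2SO4. Inhibitor (diluted from 0.1 mM aqueous stock to 0.01 nM) preincubated with enzyme 15 min at room temperature. Initial rates taken over 10–100 s, uncatalysed rate subtracted. Ki by non-linear least squares, mean of at least three determinations.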

**Q.** How did the Activity (SK-BR-3) turn out when `Cc1cc(C)cc(NC(=O)Nc2ccc(OS(N)(=O)=O)cc2)c1` was run?
**A.** Active

**Q.** And the Activity (MCF-10A)?
**A.** Active

**Q.** And the Activity (ZR-75-1)?
**A.** Active

**Q.** What about the Activity (MDA-MB-361) of the same compound?
**A.** Active

**Q.** And the Activity (MCF7 [1])?
**A.** Active

**Q.** What about the Activity (MCF7 [2]) of the same compound?
**A.** Active

**Q.** How did the Activity (SK-BR-3) turn out when `CN(C)c1ccc(NC(=O)Nc2ccc(OS(N)(=O)=O)cc2)cc1` was run?
**A.** Active

**Q.** What about the Activity (MCF-10A) of the same compound?
**A.** Active

**Q.** What about the Activity (ZR-75-1) of the same compound?
**A.** Active

**Q.** And the Activity (MDA-MB-361)?
**A.** Active

**Q.** And the Activity (MCF7 [3])?
**A.** Dose-dependent effect

**Q.** And the Activity (MCF7 [1])?
**A.** Active

**Q.** And the Activity (MCF7 [2])?
**A.** Active

**Q.** `NS(=O)(=O)Oc1ccc(NC(=O)Nc2ccc(Cc3ccccc3)cc2)cc1` was tested. Which Ki (Carbonic anhydrase 9) did it give?
**A.** 16 nM

**Q.** With `NS(=O)(=O)Oc1ccc(NC(=O)Nc2ccc(Cl)cc2)cc1` as the compound, how does the Activity (SK-BR-3) read?
**A.** Active

**Q.** And the Activity (MCF-10A)?
**A.** Active

**Q.** And the Activity (ZR-75-1)?
**A.** Active

**Q.** What about the Activity (MDA-MB-361) of the same compound?
**A.** Active

**Q.** What about the Activity (MCF7 [3]) of the same compound?
**A.** Dose-dependent effect

**Q.** What about the Activity (MCF7 [1]) of the same compound?
**A.** Active

**Q.** And the Activity (MCF7 [2])?
**A.** Active

**Q.** `CCOC(=O)c1cccc(NC(=O)Nc2ccc(OS(N)(=O)=O)cc2)c1` was tested. Which Ki (Carbonic anhydrase 9) did it give?
**A.** 12 nM

**Q.** With `CCOC(=O)c1ccccc1NC(=O)Nc1ccc(OS(N)(=O)=O)cc1` as the compound, how does the Ki (Carbonic anhydrase 9) read?
**A.** 8 nM

**Q.** Which results are given for `NS(=O)(=O)Oc1ccc(NC(=O)Nc2ccc(F)cc2)cc1`?
**A.** Activity (SK-BR-3): Active; Activity (MCF-10A): Active; Activity (ZR-75-1): Active; Activity (MDA-MB-361): Active; Activity (MCF7 [3]): Dose-dependent effect; Activity (MCF7 [1]): Active; Activity (MCF7 [2]): Active

**Q.** What does the source list for `NS(=O)(=O)Oc1ccc(NC(=O)Nc2ccc([N+](=O)[O-])cc2)cc1`?
**A.** Activity (SK-BR-3): Active; Activity (MCF-10A): Active; Activity (ZR-75-1): Active; Activity (MDA-MB-361): Active; Activity (MCF7 [3]): Dose-dependent effect; Activity (MCF7 [1]): Active; Activity (MCF7 [2]): Active

**Q.** `CCOC(=O)c1ccc(NC(=O)Nc2ccc(OS(N)(=O)=O)cc2)cc1` was tested. Which Ki (Carbonic anhydrase 9) did it give?
**A.** 8 nM

**Q.** Which results are given for `NS(=O)(=O)Oc1ccc(NC(=O)Nc2ccc(Oc3ccccc3)cc2)cc1`?
**A.** Activity (SK-BR-3): Active; Activity (MCF-10A): Active; Activity (ZR-75-1): Active; Activity (MDA-MB-361): Active; Activity (MCF7 [3]): Dose-dependent effect; Activity (MCF7 [1]): Active; Activity (MCF7 [2]): Active

**Q.** What does the source list for `NS(=O)(=O)Oc1ccc(NC(=O)Nc2c(F)c(F)c(F)c(F)c2F)cc1`?
**A.** Activity (SK-BR-3): Active; Activity (MCF-10A): Active; Activity (ZR-75-1): Active; Activity (MDA-MB-361): Active; Activity (MCF7 [3]): Dose-dependent effect; Activity (MCF7 [1]): Active; Activity (MCF7 [2]): Active

**Q.** With `NS(=O)(=O)Oc1ccc(NC(=O)NCCc2cccc3ccccc23)cc1` as the compound, how does the Ki (Carbonic anhydrase 9) read?
**A.** 15 nM

**Q.** With `CC(C)(C)OC(=O)N1CCC(NC(=O)Nc2ccc(OS(N)(=O)=O)cc2)CC1` as the compound, how does the Ki (Carbonic anhydrase 9) read?
**A.** 7 nM

**Q.** With `COc1ccc(NC(=O)Nc2ccc(OS(N)(=O)=O)cc2)cc1` as the compound, how does the Activity (SK-BR-3) read?
**A.** Active

**Q.** And the Activity (MCF-10A)?
**A.** Active

**Q.** What about the Activity (ZR-75-1) of the same compound?
**A.** Active

**Q.** And the Activity (MDA-MB-361)?
**A.** Active

**Q.** And the Activity (MCF7 [3])?
**A.** Dose-dependent effect

**Q.** What about the Activity (MCF7 [1]) of the same compound?
**A.** Active

**Q.** And the Activity (MCF7 [2])?
**A.** Active

**Q.** With `NS(=O)(=O)Oc1ccc(NC(=O)NCCc2ccccc2)cc1` as the compound, how does the Activity (SK-BR-3) read?
**A.** Active

**Q.** What about the Activity (MCF-10A) of the same compound?
**A.** Active

**Q.** What about the Activity (ZR-75-1) of the same compound?
**A.** Active

**Q.** What about the Activity (MDA-MB-361) of the same compound?
**A.** Active

**Q.** And the Activity (MCF7 [3])?
**A.** Dose-dependent effect

**Q.** And the Activity (MCF7 [1])?
**A.** Active

**Q.** And the Activity (MCF7 [2])?
**A.** Active
